The source of these data is ChEMBL document CHEMBL1144684, “Evaluation of a series of naphthamides as potent, orally active vascular endothelial growth factor receptor-2 tyrosine kinase inhibitors” (J Med Chem, 2008).

Active and inactive are the calls of the source. The calls are words filed in the database; no cut-off is given here.

The nature of data set [1]: Tmax in mouse at 10 mg/kg, po. It counts as ADME, organism-based. Further details: dose 10 mg/kg, route oral. The following applies: in vivo. In a few lines: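 Oral suspension dosing; vehicles: mouse 10 mg/kg in OraPlus, dog 0.5 mg/kg in 1% Tween-80/2% HPMC/97% water, cynomolgus monkey 2 mg/kg.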
Data set [2] relates to Mus musculus. The data set can be described thus: Cmax in human HT29 cell xenografted CD1 nu/nu mouse at 10 mg/kg, po qd. Conditions: in vivo. It counts as ADME, organism-based, HT-29. Further details: dose 10 mg/kg, route oral. A general note: In xenograft studies the graft and the host belong to different species.
Data set [3] addresses Receptor-type tyrosine-protein kinase FLT3 (Homo sapiens) (UniProt P36888). The data set can be described thus: Inhibition of Flt3.
Data set [4] relates to Mus musculus. The data set is described as follows: Inhibition of VEGF-induced vascular permeability in HEK293 cells over expressing mouse recombinant VEGF implanted in CD1 nu/nu mouse assessed as Matrigel plug at 30 mg/kg, po after 6 hrs. It counts as functional, organism-based. Further details: dose 30 mg/kg. In outline:
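HEK293 cells transfected with murine VEGF (or empty vector) were suspended in Matrigel and injected sc into the ventral surface of CD-1 nu/nu mice. At 24 h post-implant, a single oral gavage dose was given as an OraPlus suspension (or vehicle). After 6 h, Evans blue dye was quantified in 1 cm2 of skin over the plug. Plasma was sampled at 6 h; n = 5/group.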

Receptor-type tyrosine-protein kinase FLT3 (Homo sapiens), sequence (P36888 whole entry): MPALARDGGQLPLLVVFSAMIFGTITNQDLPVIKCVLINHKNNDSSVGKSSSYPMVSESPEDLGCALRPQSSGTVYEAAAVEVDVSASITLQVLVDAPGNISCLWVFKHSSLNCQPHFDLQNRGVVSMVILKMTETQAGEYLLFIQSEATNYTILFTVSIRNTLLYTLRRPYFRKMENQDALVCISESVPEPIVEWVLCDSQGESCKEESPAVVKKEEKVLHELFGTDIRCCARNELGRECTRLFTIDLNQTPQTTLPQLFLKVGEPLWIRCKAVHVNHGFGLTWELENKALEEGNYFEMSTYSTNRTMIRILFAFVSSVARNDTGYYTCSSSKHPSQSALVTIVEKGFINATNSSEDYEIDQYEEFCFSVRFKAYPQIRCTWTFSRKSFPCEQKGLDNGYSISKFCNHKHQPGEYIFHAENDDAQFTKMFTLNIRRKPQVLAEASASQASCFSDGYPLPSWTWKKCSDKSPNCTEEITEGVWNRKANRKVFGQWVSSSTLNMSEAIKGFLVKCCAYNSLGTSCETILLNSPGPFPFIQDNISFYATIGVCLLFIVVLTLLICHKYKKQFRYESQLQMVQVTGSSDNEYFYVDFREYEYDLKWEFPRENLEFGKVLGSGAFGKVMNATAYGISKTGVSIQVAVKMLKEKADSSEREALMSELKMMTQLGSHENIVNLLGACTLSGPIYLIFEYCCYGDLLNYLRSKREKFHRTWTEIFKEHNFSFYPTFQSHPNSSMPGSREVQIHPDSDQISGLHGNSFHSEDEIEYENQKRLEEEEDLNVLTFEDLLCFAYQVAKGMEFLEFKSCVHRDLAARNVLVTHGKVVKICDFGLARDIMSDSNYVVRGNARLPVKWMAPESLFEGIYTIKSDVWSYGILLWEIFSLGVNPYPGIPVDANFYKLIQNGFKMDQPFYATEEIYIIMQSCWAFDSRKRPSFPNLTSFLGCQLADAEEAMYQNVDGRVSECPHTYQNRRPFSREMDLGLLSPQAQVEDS

As a reminder, the Tmax is the time from dosing to the highest level. The term Cmax denotes the highest concentration seen after dosing. For `COc1cc2nccc(Oc3ccc4c(C(N)=O)cccc4c3)c2cc1OC`, the Tmax in data set [1] came out at 15 min. The peak level in data set [2] (Cmax) was 1300 nM. For the same compound, in data set [3], the result was inactive. In addition, the Cp in data set [4] was 2.3 µM.
